Measurements as given in ChEMBL document CHEMBL3872218, “Synthesis and T-type calcium channel-blocking effects of aryl(1,5-disubstituted-pyrazol-3-yl)methyl sulfonamides for neuropathic pain treatment” (Eur J Med Chem, 2016).

Key:
[1] = Drug uptake in Sprague-Dawley rat brain at 10 mg/kg, po at 2 hrs post dose; assay type: ADME, organism-based; details: read-out: Drug uptake
[2] = AUClast in Sprague-Dawley rat at 10 mg/kg, iv; assay type: ADME, organism-based; parameters: dose 10 mg/kg, time 0 - last, route intravenous; details: in vivo
[3] = tested on: Rattus norvegicus; experiment: Antineuropathic pain activity in rat spinal nerve ligation model assessed as effect on cold allodynia by measuring frequency of paw withdrawal at 100 mg/kg, po measured at 1 hr relative to gabapentin; assay type: functional
Method in brief: (§1)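 Spinal nerve ligation rats tested 2 weeks after nerve surgery, 100 mg/kg oral, n = 4 per group. Behaviour re-tested at 1, 3 and 5 h after dosing. Mechanical allodynia: von Frey filament applied five times, every 3–4 s, to the hind paw on a wire mesh floor. Cold allodynia: acetone applied to the plantar hind paw on a metal mesh floor.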

[4] = Apparent volume of distribution at steady state in Sprague-Dawley rat at 10 mg/kg, iv; assay type: ADME, organism-based; details: in vivo, read-out: Vdss(app)
[5] = Cmax in Sprague-Dawley rat at 10 mg/kg, po; assay type: ADME, organism-based; parameters: dose 10 mg/kg, route oral; details: in vivo
[6] = Drug excretion in Sprague-Dawley rat at 10 mg/kg, po; assay type: ADME, organism-based; details: in vivo, read-out: Drug excretion
[7] = Ratio of drug level in brain to plasma in Sprague-Dawley rat at 10 mg/kg, po at 2 hrs post dose; assay type: ADME, organism-based; details: read-out: BPR
[8] = molecular target: Voltage-dependent T-type calcium channel subunit alpha-1G (Homo sapiens, UniProt O43497); experiment: Inhibition of Cav3.1 alpha1G (unknown origin) expressed in HEK293 cells assessed as decrease in KCl-induced depolarization mediated intracellular Ca2+ level at 10 uM by fluo3/AM based high throughput screening assay relative to control; assay type: cell-based
Method in brief: (§2)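 HEK293 cells stably expressing Cav3.1 or Cav3.2 plated at 4 × 10⁴ cells/well and used the next day. Loaded 60 min at room temperature with […] fluo3/AM plus 0.001% Pluronic F-127 in HEPES-buffered saline (1.8 mM CaCl₂, pH 7.4). Ca²⁺ fluorescence read on FDSS6000 as % inhibition, compound at […].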

[9] = species: Homo sapiens; experiment: Inhibition of N-type Ca2+ channel (unknown origin) at 10 uM by whole-cell patch clamp method relative to control
[10] = tested on: Rattus norvegicus; experiment: Antineuropathic pain activity in rat spinal nerve ligation model assessed as effect on cold allodynia by measuring frequency of paw withdrawal at 100 mg/kg, po measured at 1 hr relative to control; assay type: functional; method in brief: as §1
[11] = Plasma concentration in Sprague-Dawley rat at 10 mg/kg, iv at 2 hrs post dose; assay type: ADME, organism-based
[12] = Metabolic stability in human liver microsomes assessed as compound remaining at 1 uM in presence of NADPH as cofactor by LC-MS/MS method; assay type: ADME; details: read-out: Stability
Method in brief: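 Pooled mixed-gender human liver microsomes incubated with compound at 37 °C with NADPH as cofactor. Result given as % parent compound remaining.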

[13] = Mean residence time in Sprague-Dawley rat at 10 mg/kg, iv; assay type: ADME, organism-based; details: in vivo
[14] = molecular target: T1, Voltage-dependent T-type calcium channel subunit alpha-1H (Homo sapiens, UniProt O95180); experiment: Inhibition of Cav3.2 alpha1H (unknown origin) expressed in HEK293 cells assessed as decrease in KCl-induced depolarization mediated intracellular Ca2+ level at 10 uM by fluo3/AM based high throughput screening assay relative to control; assay type: cell-based; method in brief: as §2
T1 sequence (O95180 whole entry): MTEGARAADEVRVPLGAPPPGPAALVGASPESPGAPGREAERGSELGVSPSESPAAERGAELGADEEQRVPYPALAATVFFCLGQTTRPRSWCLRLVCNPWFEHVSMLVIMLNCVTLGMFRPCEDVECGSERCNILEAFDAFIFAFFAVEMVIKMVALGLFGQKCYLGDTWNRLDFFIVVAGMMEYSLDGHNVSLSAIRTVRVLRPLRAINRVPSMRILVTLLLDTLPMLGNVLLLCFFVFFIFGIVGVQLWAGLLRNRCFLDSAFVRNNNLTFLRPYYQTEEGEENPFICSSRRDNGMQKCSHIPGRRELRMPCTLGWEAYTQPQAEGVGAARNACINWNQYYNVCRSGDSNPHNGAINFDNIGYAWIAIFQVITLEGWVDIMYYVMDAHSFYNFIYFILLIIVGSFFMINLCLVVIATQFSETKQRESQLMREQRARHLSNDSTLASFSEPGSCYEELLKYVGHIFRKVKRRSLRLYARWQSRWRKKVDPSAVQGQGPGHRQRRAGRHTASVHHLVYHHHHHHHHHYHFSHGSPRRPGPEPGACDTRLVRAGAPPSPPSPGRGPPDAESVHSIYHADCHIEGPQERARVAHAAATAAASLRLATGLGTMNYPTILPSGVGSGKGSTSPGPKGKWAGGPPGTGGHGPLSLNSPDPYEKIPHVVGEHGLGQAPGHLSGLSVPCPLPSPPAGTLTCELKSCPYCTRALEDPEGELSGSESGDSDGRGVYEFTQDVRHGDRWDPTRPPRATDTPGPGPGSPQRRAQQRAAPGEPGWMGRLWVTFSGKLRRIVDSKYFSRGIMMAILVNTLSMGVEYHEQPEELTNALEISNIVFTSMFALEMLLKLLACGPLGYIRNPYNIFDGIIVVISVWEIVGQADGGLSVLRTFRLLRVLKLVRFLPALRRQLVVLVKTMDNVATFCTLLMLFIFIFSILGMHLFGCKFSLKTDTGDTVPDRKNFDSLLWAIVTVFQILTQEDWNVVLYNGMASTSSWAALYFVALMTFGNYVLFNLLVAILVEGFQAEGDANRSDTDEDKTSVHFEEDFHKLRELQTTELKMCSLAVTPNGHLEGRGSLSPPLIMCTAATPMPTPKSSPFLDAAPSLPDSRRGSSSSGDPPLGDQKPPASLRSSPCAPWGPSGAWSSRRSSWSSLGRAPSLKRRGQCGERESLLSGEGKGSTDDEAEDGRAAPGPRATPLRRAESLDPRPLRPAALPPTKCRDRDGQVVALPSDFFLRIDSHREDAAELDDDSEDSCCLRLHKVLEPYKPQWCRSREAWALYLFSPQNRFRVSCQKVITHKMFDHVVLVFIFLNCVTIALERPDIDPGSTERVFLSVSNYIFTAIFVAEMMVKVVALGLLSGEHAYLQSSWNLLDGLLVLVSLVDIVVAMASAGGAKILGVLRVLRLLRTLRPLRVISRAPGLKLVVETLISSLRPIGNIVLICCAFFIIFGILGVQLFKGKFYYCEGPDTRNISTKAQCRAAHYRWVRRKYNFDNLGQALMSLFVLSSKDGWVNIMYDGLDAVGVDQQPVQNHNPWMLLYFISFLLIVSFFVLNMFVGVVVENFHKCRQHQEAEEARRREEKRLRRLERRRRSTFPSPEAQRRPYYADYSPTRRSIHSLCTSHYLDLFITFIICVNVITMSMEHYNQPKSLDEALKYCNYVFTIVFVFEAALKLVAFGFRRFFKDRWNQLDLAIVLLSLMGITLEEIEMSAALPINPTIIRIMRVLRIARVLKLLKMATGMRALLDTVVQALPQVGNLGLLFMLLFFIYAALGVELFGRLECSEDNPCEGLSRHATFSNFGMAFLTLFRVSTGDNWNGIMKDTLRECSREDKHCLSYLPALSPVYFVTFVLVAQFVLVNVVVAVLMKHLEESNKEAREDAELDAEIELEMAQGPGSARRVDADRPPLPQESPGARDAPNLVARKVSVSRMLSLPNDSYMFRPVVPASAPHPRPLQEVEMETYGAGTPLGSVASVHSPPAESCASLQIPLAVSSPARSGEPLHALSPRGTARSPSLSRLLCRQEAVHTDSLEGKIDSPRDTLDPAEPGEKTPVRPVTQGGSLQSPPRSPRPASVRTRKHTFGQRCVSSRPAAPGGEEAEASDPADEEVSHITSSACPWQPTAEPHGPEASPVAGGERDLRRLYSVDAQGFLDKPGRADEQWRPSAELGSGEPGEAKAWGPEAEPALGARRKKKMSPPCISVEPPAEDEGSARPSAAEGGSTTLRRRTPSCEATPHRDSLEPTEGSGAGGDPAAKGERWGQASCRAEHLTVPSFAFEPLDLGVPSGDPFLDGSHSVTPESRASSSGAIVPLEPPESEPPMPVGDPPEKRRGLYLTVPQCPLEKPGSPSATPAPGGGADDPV

[15] = AUClast in Sprague-Dawley rat at 10 mg/kg, po; assay type: ADME, organism-based; parameters: dose 10 mg/kg, route oral, time 0 - last; details: in vivo
[16] = Inhibition of N-type Ca2+ channel (unknown origin) by whole-cell patch clamp method; details: Homo sapiens
[17] = tested on: Rattus norvegicus; experiment: Antineuropathic pain activity in rat spinal nerve ligation model assessed as effect on cold allodynia by measuring frequency of paw withdrawal at 100 mg/kg, po measured at 5 hrs relative to gabapentin; assay type: functional; method in brief: as §1
[18] = Oral bioavailability in Sprague-Dawley rat at 10 mg/Kg; assay type: ADME, organism-based; details: in vivo
[19] = tested on: Rattus norvegicus; experiment: Antineuropathic pain activity in rat spinal nerve ligation model assessed as effect on cold allodynia by measuring frequency of paw withdrawal at 100 mg/kg, po measured at 3 hrs relative to control; assay type: functional; method in brief: as §1
[20] = molecular target: T2, CYP1A2 (Homo sapiens, UniProt P05177); experiment: Inhibition of human CYP1A2 assessed as remaining activity at 10 uM using vivid CYP450 substrate measured after 15 mins by fluorescence assay relative to alpha-naphthoflavon; assay type: ADME; details: probe vivid CYP450 substrate, read-out: Activity
T2 sequence (P05177 whole entry): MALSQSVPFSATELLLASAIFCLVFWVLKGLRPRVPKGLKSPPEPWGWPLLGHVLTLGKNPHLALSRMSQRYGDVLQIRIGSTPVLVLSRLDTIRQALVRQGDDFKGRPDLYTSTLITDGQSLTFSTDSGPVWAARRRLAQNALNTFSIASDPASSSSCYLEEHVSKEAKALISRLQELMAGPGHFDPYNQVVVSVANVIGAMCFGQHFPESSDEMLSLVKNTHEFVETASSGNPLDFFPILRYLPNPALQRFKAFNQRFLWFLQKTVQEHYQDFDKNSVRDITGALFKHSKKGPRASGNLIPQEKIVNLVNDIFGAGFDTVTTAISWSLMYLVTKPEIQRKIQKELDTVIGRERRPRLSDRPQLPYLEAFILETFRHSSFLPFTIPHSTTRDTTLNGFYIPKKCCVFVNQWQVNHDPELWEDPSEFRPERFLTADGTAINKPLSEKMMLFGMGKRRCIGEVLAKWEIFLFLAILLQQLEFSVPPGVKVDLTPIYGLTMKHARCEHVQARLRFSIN
Method in brief: (§3)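 Vivid fluorescence CYP assay: test compound at […] in water, mixed with BACULOSOMES master pre-mix and regeneration system, preincubated 15 min at 37 °C. Reaction started with Vivid substrate and NADPH. Remaining activity read by fluorescence as % of control, triplicate, mean ± SD. Isoform-specific reference inhibitors: α-naphthoflavone (1A2), sulfaphenazole (2C9), quinidine (2D6), ketoconazole (3A4).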

[21] = molecular target: T1, Voltage-dependent T-type calcium channel subunit alpha-1H; experiment: Inhibition of Cav3.2 alpha1H (unknown origin) expressed in HEK293 cells by whole-cell patch clamp method; assay type: cell-based
Method in brief: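 Whole-cell patch clamp on HEK293 cells expressing Cav3.1 or Cav3.2. T-type currents evoked every 15 s by a 50-ms step from −100 mV to −30 mV. External solution (mM): 140 NaCl, 2 CaCl₂, 10 HEPES, 10 glucose, pH 7.4.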

[22] = tested on: Rattus norvegicus; experiment: Antineuropathic pain activity in rat spinal nerve ligation model assessed as effect on mechanical allodynia by measuring frequency of paw withdrawal at 100 mg/kg, po measured at 1 hr relative to gabapentin; assay type: functional; method in brief: as §1
[23] = Tmax in Sprague-Dawley rat at 10 mg/kg, po; assay type: ADME, organism-based; details: in vivo
[24] = molecular target: CYP2C9 (Homo sapiens, UniProt P11712); experiment: Inhibition of human CYP2C9 assessed as remaining activity at 10 uM using vivid CYP450 substrate measured after 15 mins by fluorescence assay relative to sulfaphenazol; assay type: ADME; details: probe vivid CYP450 substrate, read-out: Activity; method in brief: as §3
CYP2C9, sequence (P11712 whole entry): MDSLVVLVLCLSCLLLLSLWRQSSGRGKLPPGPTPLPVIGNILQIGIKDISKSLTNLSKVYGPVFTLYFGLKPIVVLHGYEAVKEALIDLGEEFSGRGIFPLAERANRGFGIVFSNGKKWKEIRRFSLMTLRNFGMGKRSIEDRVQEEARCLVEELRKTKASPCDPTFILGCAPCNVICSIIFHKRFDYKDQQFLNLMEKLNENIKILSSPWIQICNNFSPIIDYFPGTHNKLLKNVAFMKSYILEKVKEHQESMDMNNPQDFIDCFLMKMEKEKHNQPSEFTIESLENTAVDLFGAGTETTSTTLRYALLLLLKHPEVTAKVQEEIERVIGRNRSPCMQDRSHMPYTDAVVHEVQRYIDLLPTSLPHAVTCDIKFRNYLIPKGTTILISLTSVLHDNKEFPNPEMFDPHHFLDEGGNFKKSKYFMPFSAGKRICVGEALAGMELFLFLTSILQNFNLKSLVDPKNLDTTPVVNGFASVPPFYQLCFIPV

[25] = tested on: Rattus norvegicus; experiment: Antineuropathic pain activity in rat spinal nerve ligation model assessed as effect on cold allodynia by measuring frequency of paw withdrawal at 100 mg/kg, po measured at 3 hrs relative to gabapentin; assay type: functional; method in brief: as §1
[26] = Terminal half life in Sprague-Dawley rat at 10 mg/kg, po; assay type: ADME, organism-based; details: in vivo, read-out: beta t1/2

## CC(C)Cc1cc(CNS(=O)(=O)c2cccc(F)c2)nn1-c1ccccc1
[1]
  concentration at 2 h: 8.6 ng/mL
[2]
  AUC(0-t): 2010 ng·h/mL
[3]
  MPE: 202.07%
[4]
  Vd: 4.95 L/kg
[5]
  Cmax: 70 ng/mL
[6]
  dose excreted: 0%
[7]
  Kp at 2 h: 0.19
[8]
  inhibition: 64.1%
[9]
  inhibition: 55.6%
[10]
  MPE: 88.93%
[11]
  concentration at 2 h: 270 ng/mL
[12]
  remaining at 1 µM: 1.72%
[13]
  MRT: 58 min
[14]
  inhibition: 62.7%
[15]
  AUC(0-t): 164 ng·h/mL
[16]
  IC50: 14.5 µM
[17]
  MPE: 185.11%
[18]
  bioavailability: 8.3%
[19]
  MPE: 73.87%
[20]
  activity at 0.25 h, 10 µM: 45.6%
[21]
  IC50: 2080 nM
[22]
  MPE: 14.78%
[23]
  Tmax: 1.1 h
[24]
  activity at 0.25 h, 10 µM: 30.4%
[25]
  MPE: 91.75%
[26]
  half-life: 66.8 min
